Here are results for seven compounds from ChEMBL document CHEMBL1124294, “Nonsteroidal antiandrogens. Synthesis and structure-activity relationships of 3-substituted derivatives of 2-hydroxypropionanilides” (1988).

The species entered for assay [1] is Rattus norvegicus. The experiment in a line: Effective dose required to inhibit 50 percent of androgen hormone activity in intact rat. It counts as functional. In short, it runs like this:
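Rats dosed with vehicle 0.5% polysorbate. Killed 24 h after the last dose; seminal vesicles dissected, blotted and weighed. Percent inhibition uses a cumulative castrate control group as the 100% effect. ED50 taken from dose-response curves.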

For assay [2], the species on record is Rattus norvegicus. Briefly: Agonist activity indicated by a statistically significant increase in ventral prostate gland weight compared, to control animals; NA means no statistically significant increase in ventral prostate weight compared to controls. The assay is classed as functional, organism-based. The essentials:
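Male rats castrated at 24 days of age, groups of five. Killed 24 h after the final dose. Seminal vesicles and ventral prostate dissected, cleaned and weighed. Value is ventral prostate weight in mg, compared with castrated vehicle controls for statistical significance.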

Assay [3] has as its system Rattus norvegicus. Briefly: Percent inhibition of androgen hormone activity in rat at 50 mg/kg. It counts as functional. The essentials:
(§1)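 Rats dosed with vehicle 0.5% polysorbate. Killed 24 h after the last dose; seminal vesicles dissected, blotted and weighed. […] Percent inhibition uses a cumulative castrate control group as the 100% effect. ED50 taken from dose-response curves.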

For assay [4], the system named is Rattus norvegicus. The experiment in a line: Percent inhibition of androgen hormone in rat at 25 mg/kg. It counts as functional. In short, it runs like this: as §1
In assay [5] the test system is Rattus norvegicus. Briefly: Percent inhibition of androgen hormone in rat at 50 mg/kg. It counts as functional. In short, it runs like this:
as §1

In assay [6] the test system is Rattus norvegicus. Briefly: Effect of compound on testosterone hormone level on 14-day dosing in intact rats at 25 mg/kg. The assay is classed as functional.
In assay [7] the test system is Rattus norvegicus. The experiment in a line: Effect of compound on testosterone hormone level on 14-day dosing in intact rats; No statistically significant difference from controls. The assay is classed as functional, organism-based.
Assay [8] concerns Rattus norvegicus. The experiment in a line: Effect of compound on LH level on 14-day dosing in intact rats; No statistically significant difference from control. It counts as functional, organism-based.
The subject of assay [9] is Rattus norvegicus. Briefly: Effect of compound on LH level on 14-day dosing in intact rats 25 mg/kg. The assay is classed as functional.
Assay [10] concerns Rattus norvegicus. The experiment in a line: Effect of compound on LH level on 14-day dosing in intact rats. It counts as functional.
The subject of assay [11] is Rattus norvegicus. The experiment in a line: Effect of compound on testosterone hormone level on 14-day dosing in intact rats. The assay is classed as functional.

Molecules are shown by their SMILES. Active and inactive are the calls of the source. No cut-off for these calls is given here. Where only a bound is given, the exact number is not on record here.

On to `CC(O)(CSc1ccc(F)cc1)C(=O)Nc1ccc(C#N)c(C(F)(F)F)c1` (centres undefined), for which the ED50 (as a rule, the dose that gives a 50% effect, or the effect in half of the subjects) in [1] turned out to be 0.5 mg/kg. Moreover, the Weight entry in assay [2] is “Not significant”.
On to `CC(O)(CSc1ccccc1)C(=O)Nc1ccc([N+](=O)[O-])cc1` (centres undefined), for which the inhibition in vivo (as a rule, the drop in the measured response relative to a control, in per cent) at 50 mg/kg in assay [3] was 11%.
With `CC(O)(CSc1ccccc1)C(=O)Nc1ccc(Cl)c(Cl)c1` (centres undefined), the inhibition in vivo at 25 mg/kg in assay [4] was 44%.
`CC(O)(CS(=O)(=O)c1ccc(F)cc1)C(=O)Nc1ccc([N+](=O)[O-])c(C(F)(F)F)c1` (centres undefined) came in with an ED50 in assay [1] of 0.4 mg/kg.
As for `CC(O)(CSc1ccccc1)C(=O)Nc1ccc(Cl)c([N+](=O)[O-])c1` (centres undefined), the inhibition in vivo at 50 mg/kg in assay [5] was determined as 36%. Also, the Weight entry in assay [2] was “Not significant”.
`CC(O)(CS(=O)(=O)c1ccc(F)cc1)C(=O)Nc1ccc(C#N)c(C(F)(F)F)c1` (centres undefined) [BICALUTAMIDE] displayed a Testosterone in assay [6] of 3.97 ng/mL. In addition, the ED50 in assay [1] stood at 0.5 mg/kg. Also, the Testosterone entry in [7] is “inactive”. The Weight result in assay [2] is “inactive”. Moreover, the LH result in [8] was “inactive”. The compound also returned an LH in assay [9] of 1.04 ng/mL.
In the case of `CC(C)C(=O)Nc1ccc([N+](=O)[O-])c(C(F)(F)F)c1` [FLUTAMIDE], the Testosterone was 7.61 ng/mL in assay [6] and less than 0.01 ng/mL in assay [11]. This compound also registered an ED50 in assay [1] of 2 mg/kg. For the same compound, the LH in assay [10] was less than 0.01 ng/mL; in [9] it was 9 ng/mL. Moreover, the Weight result in assay [2] was “inactive”.
